# Active and inactive are the calls of the source. The rule behind the calls is not given here.
# Assays:
# [1] = molecular target: T1, NAD-dependent protein deacetylase sirtuin-2 (Homo sapiens, UniProt Q8IXJ6); experiment: Inhibition of N-terminal His-tagged recombinant human SIRT-2 expressed in Escherichia coli using Fluor-de-Lys-SIRT1 as substrate after 15 mins by fluorescence assay
# T1 sequence (Q8IXJ6 whole entry): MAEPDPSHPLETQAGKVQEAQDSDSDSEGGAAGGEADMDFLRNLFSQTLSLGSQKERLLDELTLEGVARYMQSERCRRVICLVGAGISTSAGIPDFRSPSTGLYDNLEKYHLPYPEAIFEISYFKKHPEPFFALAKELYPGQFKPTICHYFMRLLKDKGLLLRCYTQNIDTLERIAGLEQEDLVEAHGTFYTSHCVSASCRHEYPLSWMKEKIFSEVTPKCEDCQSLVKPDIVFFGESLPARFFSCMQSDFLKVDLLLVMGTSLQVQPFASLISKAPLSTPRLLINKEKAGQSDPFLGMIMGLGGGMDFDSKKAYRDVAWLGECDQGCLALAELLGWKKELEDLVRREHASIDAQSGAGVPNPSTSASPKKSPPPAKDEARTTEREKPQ
# [2] = molecular target: T2, NAD-dependent protein deacetylase sirtuin-1 (Homo sapiens) (UniProt Q96EB6); experiment: Inhibition of SIRT1 in human U373 cells assessed as increase of histone H3K56 acetylation at 10 to 25 after 8 to 24 hrs by Western blotting method; format: cell-based
# T2 sequence (whole entry): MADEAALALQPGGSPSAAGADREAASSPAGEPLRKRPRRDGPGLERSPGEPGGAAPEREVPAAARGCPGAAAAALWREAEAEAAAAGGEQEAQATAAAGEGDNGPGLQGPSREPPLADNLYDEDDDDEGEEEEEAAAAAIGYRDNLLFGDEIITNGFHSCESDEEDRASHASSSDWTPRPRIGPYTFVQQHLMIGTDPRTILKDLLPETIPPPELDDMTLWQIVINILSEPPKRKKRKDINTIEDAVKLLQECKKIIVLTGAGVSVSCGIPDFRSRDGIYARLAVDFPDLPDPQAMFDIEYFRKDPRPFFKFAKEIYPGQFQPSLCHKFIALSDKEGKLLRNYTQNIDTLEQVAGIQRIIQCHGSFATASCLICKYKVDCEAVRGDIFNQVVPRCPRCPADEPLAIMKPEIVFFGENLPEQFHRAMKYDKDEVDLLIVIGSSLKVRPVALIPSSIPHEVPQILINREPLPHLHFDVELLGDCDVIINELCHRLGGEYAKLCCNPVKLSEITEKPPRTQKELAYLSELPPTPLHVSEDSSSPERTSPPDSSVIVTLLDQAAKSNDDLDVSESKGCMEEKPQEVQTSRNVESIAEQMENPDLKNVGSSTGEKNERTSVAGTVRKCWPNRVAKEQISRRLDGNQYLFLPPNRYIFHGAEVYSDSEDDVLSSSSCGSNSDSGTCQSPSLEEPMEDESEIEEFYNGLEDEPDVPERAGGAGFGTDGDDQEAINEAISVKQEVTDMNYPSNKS
# Procedure, shortened: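 Cells treated with the compound, then histone H3K56 acetylation assessed by Western blot on histone extracts; histone H1 or Coomassie staining as loading control.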
# Hs 683 [3] = experiment: Cell cycle arrest in human Hs683 cells assessed as accumulation at G1 phase at IC50 after 24 to 48 hrs by propidium iodide staining-based flow cytometry; format: functional
# Procedure, shortened: (§1)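 Cells were exposed to compound at the IC50 for each line from the 72 h MTT assay, or to a reference HDAC inhibitor at 2 μM. Cell cycle distribution was analyzed after 24 and 48 h. Results are mean ± SD of three independent experiments, with p values against control cells.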
# U-373MG ATCC = experiment: Inhibition of 3D tumor-like growth of human U373 cells assessed as decrease in ATP level at 5 to 10 uM treated for 24 hrs measured after 96 hrs by CellTiter-Glo assay; format: functional, cell-based
# Hs 683 [4] = experiment: Antitumor activity against CM-Dil fluorescent dye labeled human Hs683 cells xenografted in zebrafish embryo at 5 to 10 uM preincubated with tumor for 30 hrs followed by tumor implantation in zebra fish yolk sac measured after 72 hrs by fluorescence microscopy; format: functional, cell-based
# Procedure, shortened: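 Cells were pretreated in vitro at 5 or 10 μM for 30 or 36 h and labeled with CM-DiI 2 h before injection. Then 100–200 cells were injected into the yolk sac of wild-type zebrafish 48 h post-fertilization, anesthetized in 0.02% tricaine. Embryos were kept 72 h at 28.5 °C in Danieau solution with 0.003% phenylthiourea, and fluorescence was quantified in eight fish per condition.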
# PBMC = experiment: Cytotoxicity against human PBMC assessed as decrease in cell viability at 1 to 100 uM after 24 to 48 hrs; format: cell-based
# HCT-116 [5] = experiment: Antiproliferative activity against human HCT116 cells expressing wild type p53 after 72 hrs by MTT assay; format: functional, cell-based
# Procedure, shortened: (§2)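 MTT assay: cells in RPMI 1640 with 10% heat-inactivated FCS at 37 °C and 5% CO2 were seeded 24 h before treatment. They were exposed 72 h to compound at 0.01–100 μM, with DMSO as solvent.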
# HCT-116 [6] = experiment: Antiproliferative activity against p53 knock out human HCT116 cells after 72 hrs by MTT assay; format: functional, cell-based; procedure, shortened: as §2
# [7] = molecular target: T2, NAD-dependent protein deacetylase sirtuin-1 (Homo sapiens); experiment: Inhibition of SIRT1 in human U373 cells assessed as increase of histone H4 acetylation at 1 uM after 8 hrs by Western blotting method relative to control; format: cell-based
# [8] = molecular target: T3, NAD-dependent protein deacetylase sirtuin-2 (Homo sapiens) (UniProt Q8IXJ6); experiment: Inhibition of SIRT2 in human U373 cells assessed as increase of alpha-tubulin acetylation at 1 uM after 8 hrs by Western blotting method relative to control; format: cell-based
# T3 sequence (whole entry): T1 sequence (Q8IXJ6 whole entry)
# [9] = Potency index, ratio of AGK2 IC50 to test compound IC50 for human U373 cells; format: functional, U-373MG ATCC
# Hs 683 [10] = experiment: Cell cycle arrest in human Hs683 cells assessed as accumulation at sub-G1 phase at IC50 for MTT assay after 24 to 48 hrs by propidium iodide staining-based flow cytometry; format: functional; procedure, shortened: as §1
# CCRF-CEM = experiment: Growth inhibition of human CCRF-CEM cells after 48 hrs by SRB assay; format: functional
# HOP-92 = experiment: Growth inhibition of human HOP92 cells after 48 hrs by SRB assay; format: functional; conditions: HOP-92, 48 h
# HCT-116 [11] = experiment: Growth inhibition of human HCT116 cells after 48 hrs by SRB assay; format: functional; conditions: HCT-116, 48 h
# HCT-15 = experiment: Growth inhibition of human HCT15 cells after 48 hrs by SRB assay; format: functional; conditions: HCT-15, 48 h
# Malme-3M = experiment: Growth inhibition of human MALME-3M cells after 48 hrs by SRB assay; format: functional
# UACC-257 = experiment: Growth inhibition of human UACC257 cells after 48 hrs by SRB assay; format: functional; conditions: UACC-257, 48 h
# 786-0 = experiment: Growth inhibition of human 786-0 cells after 48 hrs by SRB assay; format: functional; conditions: 786-0, 48 h
# A498 = experiment: Growth inhibition of human A498 cells after 48 hrs by SRB assay; format: functional; conditions: A498, 48 h
# CAKI-1 = experiment: Growth inhibition of human Caki1 cells after 48 hrs by SRB assay; format: functional; conditions: CAKI-1, 48 h
compound,measurement,setting,value
CC(C)(C)OC(=O)Nc1ccc2c(c1)C(NC(=O)Nc1cccc(C#N)c1)CC(C)(C)O2 (stereo unspecified),IC50,[1],4200 nM
same,inhibition,[2],Active
same,Activity,Hs 683 [3],Active
same,inhibition,U-373MG ATCC,Active
same,Activity,Hs 683 [4],Active
same,Activity,PBMC,Non-Toxic
same,Activity,HCT-116 [5],Active
same,Activity,HCT-116 [6],Active
same,fold change (FC),[7],1.1
same,fold change (FC),[8],0.9
same,Ratio IC50,[9],6 - 14
same,Activity,Hs 683 [10],inactive
same,GI50,CCRF-CEM,3310 nM
same,GI50,HOP-92,776 nM
same,GI50,HCT-116 [11],1740 nM
same,GI50,HCT-15,2000 nM
same,GI50,Malme-3M,4070 nM
same,GI50,UACC-257,871 nM
same,GI50,786-0,7590 nM
same,GI50,A498,7080 nM
same,GI50,CAKI-1,2450 nM

# — ChEMBL document CHEMBL4052637, “Discovery and Characterization of R/S-N-3-Cyanophenyl-N'-(6-tert-butoxycarbonylamino-3,4-dihydro-2,2-dimethyl-2H-1-benzopyran-4-yl)urea, a New Histone Deacetylase Class III Inhibitor Exerting Antiproliferative Activity against Cancer Cell Lines” (J Med Chem, 2017)
